Here are results for 22 molecules from ChEMBL document CHEMBL2010694, “Indolyl and dihydroindolyl N-glycinamides as potent and in vivo active NPY5 antagonists” (Bioorg Med Chem Lett, 2012).

In series [1] the test system is Brain. As to the kind of experiment: Drug uptake in Sprague-Dawley rat brain at 10 mg/kg, po by LC-MS/MS analysis. As to conditions: in vivo, read-out: Drug uptake. More on the design: dose 10 mg/kg, route oral. Format: ADME, organism-based. Put shortly:
(§1)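 Male Sprague-Dawley rats (300–350 g), femoral artery cannulated; single 10 mg/kg oral dose in an appropriate vehicle, N = 3. Blood taken predose, 1, 2 and 4 h; brains then collected and stored at -80 °C. Equal portions of plasma or homogenized brain from the three rats pooled per time point, protein precipitated, quantified by LC/MS/MS.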

Series [2] relates to Liver microsomes. As to the kind of experiment: Intrinsic clearance in human liver microsomes at 1 uM by LC/MS analysis. Format: ADME, Microsome. The method in brief: (§2)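 Compound incubated with human or rat liver microsomes; reaction quenched with acetonitrile, centrifuged, and remaining drug in supernatant measured by LC/MS to estimate T1/2, from which intrinsic clearance was derived.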

Series [3] has as its system Plasma. As to the kind of experiment: Plasma concentration in Sprague-Dawley rat at 10 mg/kg, po by LC-MS/MS analysis. In kind it is ADME, organism-based. Further details: dose 10 mg/kg, route oral. To be noted: in vivo. Put shortly:
as §1

Series [4] concerns Liver microsomes. Kind of series: Intrinsic clearance in rat liver microsomes at 1 uM by LC/MS analysis. In kind it is ADME, Microsome. Put shortly: as §2
For series [5], the target named is T1, Neuropeptide Y receptor type 5 (Homo sapiens, UniProt Q15761).
T1 sequence (Q15761 whole entry): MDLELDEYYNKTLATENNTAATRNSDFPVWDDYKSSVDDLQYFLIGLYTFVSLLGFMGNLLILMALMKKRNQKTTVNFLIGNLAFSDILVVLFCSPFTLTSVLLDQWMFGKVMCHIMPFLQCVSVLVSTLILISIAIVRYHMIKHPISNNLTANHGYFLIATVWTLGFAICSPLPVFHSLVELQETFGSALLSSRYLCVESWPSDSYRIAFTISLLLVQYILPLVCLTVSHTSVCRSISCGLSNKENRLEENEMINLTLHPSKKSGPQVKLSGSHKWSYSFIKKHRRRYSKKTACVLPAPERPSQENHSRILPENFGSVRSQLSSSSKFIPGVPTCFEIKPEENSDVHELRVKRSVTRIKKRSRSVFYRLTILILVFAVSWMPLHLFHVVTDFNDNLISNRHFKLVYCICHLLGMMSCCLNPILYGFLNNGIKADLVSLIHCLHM
As to the kind of experiment: Displacement of [125I]peptide YY from human NPY5 receptor.

Structures are written as SMILES.

As to `CC(C)S(=O)(=O)NC[C@H]1CC[C@H](NC(=O)Cn2ccc3cc(F)c(F)cc32)CC1`, the results for the concentration in series [1] and in series [3] were 328 nM and 2080 nM, respectively. The CLH in series [2] came out at 2.5 L/min; in series [4], 28 mL/min. In series [5], this molecule returned a Ki of 0.9 nM.

On to `CC(C)S(=O)(=O)NC[C@H]1CC[C@H](NC(=O)CN2C(=O)COc3cc(Cl)ccc32)CC1`, for which the CLH was 0.5 L/min in series [2] and 15 mL/min in series [4]. The same molecule yielded a concentration in series [3] of 480 nM.

In the case of `CC(C)S(=O)(=O)NC[C@H]1CC[C@H](NC(=O)CN2CCCc3cc(Cl)ccc32)CC1`, the concentration came to 88 nM in series [1] and 498 nM in series [3]. Also, the figures for the CLH in series [2] and in series [4] were 2.8 L/min and 36 mL/min, respectively.

For the molecule `CC(C)S(=O)(=O)NC[C@H]1CC[C@H](NC(=O)Cn2ccc3ccc(Cl)cc32)CC1`, the concentration is 134 nM in series [1] and 157 nM in series [3]. The CLH in series [2] was 2.6 L/min; in series [4], 37 mL/min. Affinity in series [5] was put at a Ki of 1 nM.

As to `CC(C)S(=O)(=O)NC[C@H]1CC[C@H](NC(=O)CCN2CCc3ccccc32)CC1`, the concentration stood at 7 nM in series [1] and 24 nM in series [3]. Moreover, the results for the CLH in series [2] and in series [4] were 5.8 L/min and 7.1 mL/min, respectively. In addition, the Ki in series [5] amounted to 1.8 nM.

Turning to `CC(C)S(=O)(=O)NC[C@H]1CC[C@H](NC(=O)Cn2c(=O)oc3ccccc32)CC1`, the concentration is 19 nM in series [1] and 1640 nM in series [3]. For the same molecule, the CLH in series [2] was 0.5 L/min; in series [4], 1.9 mL/min. In series [5], this molecule came in with an inhibitory constant (Ki) of 10 nM.

As for `CC(C)S(=O)(=O)NC[C@H]1CC[C@H](NC(=O)Cn2ccc3cc(C#N)ccc32)CC1`, the concentration in series [1] stood at 43 nM; in series [3], 769 nM. Also, the CLH in series [2] was 0.4 L/min; in series [4] it was 8.7 mL/min. This molecule came in with a Ki in series [5] of 5.6 nM.

For the molecule `Cc1ccc2c(c1)CCN2CC(=O)N[C@H]1CC[C@H](CNS(=O)(=O)C(C)C)CC1`, the concentration was determined as 477 nM in series [1] and 6140 nM in series [3]. Moreover, the CLH is 3.1 L/min in series [2] and 54 mL/min in series [4]. In addition, the inhibitory constant (Ki) in series [5] turned out to be 3.5 nM.

Turning to `CC(C)S(=O)(=O)NC[C@H]1CC[C@H](NC(=O)CN2CCc3c2ccc(F)c3F)CC1`, the concentration in series [1] is 105 nM; in series [3] it was 1520 nM. Besides, the CLH in series [2] was determined as 4.5 L/min; in series [4], 39 mL/min. The molecule further had an inhibition constant (Ki) in series [5] of 1.5 nM.

In the case of `CC(C)S(=O)(=O)NC[C@H]1CC[C@H](NC(=O)Cn2ccc3cc(F)ccc32)CC1`, the concentration in series [1] amounted to 100 nM; in series [3], 1300 nM. The CLH was found to be 0.6 L/min in series [2] and 11 mL/min in series [4]. Further, the Ki in series [5] came to 2.2 nM.

On to `CC(C)S(=O)(=O)NC[C@H]1CC[C@H](NC(=O)Cn2ccc3cccc(Cl)c32)CC1`, for which, in series [5], the affinity, expressed as Ki, was 0.9 nM.

`CC(C)S(=O)(=O)NC[C@H]1CC[C@H](NC(=O)Cn2ccc3ccc(F)cc32)CC1` showed a Ki in series [5] of 1.2 nM.

As to `CC(C)S(=O)(=O)NC[C@H]1CC[C@H](NC(=O)CN2CC(C)(C)c3cc(Cl)ccc32)CC1`, the values for the concentration in series [1] and in series [3] were 50 nM and 417 nM, respectively. The CLH in series [2] was found to be 14 L/min; in series [4], 205 mL/min. In addition, the affinity in series [5], expressed as Ki, was 1.1 nM.

On to `CC(C)S(=O)(=O)NC[C@H]1CC[C@H](NC(=O)Cn2ccc3ccccc32)CC1`, for which the concentration in series [1] amounted to 81 nM; in series [3], 460 nM. Moreover, the CLH was 1 L/min in series [2] and 27 mL/min in series [4]. The molecule further returned a Ki in series [5] of 1.5 nM.

Regarding `CC(C)S(=O)(=O)NC[C@H]1CC[C@H](NC(=O)Cn2ccc3c(Cl)cccc32)CC1`, in series [5], the Ki worked out at 1.7 nM. That is a single-digit nanomolar value.

In the case of `CC(C)S(=O)(=O)NC[C@H]1CC[C@H](NC(=O)Cc2c[nH]c3ccccc23)CC1`, the figures for the concentration in series [1] and in series [3] were 54 nM and 2560 nM, respectively. Moreover, the figures for the CLH in series [2] and in series [4] were 0.5 L/min and 3.4 mL/min, respectively. The inhibition constant (Ki) in series [5] came to 12 nM.

With `CC(C)S(=O)(=O)NC[C@H]1CC[C@H](NC(=O)Cc2cn(C)c3ccccc23)CC1`, the concentration turned out to be 17 nM in series [1] and 296 nM in series [3]. The CLH was 1.2 L/min in series [2] and 22 mL/min in series [4]. In addition, affinity in series [5] was put at a Ki of 2 nM.

With `CC(C)S(=O)(=O)NC[C@H]1CC[C@H](NC(=O)Cn2c(=O)sc3cc(Cl)ccc32)CC1`, the concentration in series [1] was determined as 11 nM; in series [3], 870 nM. Further, the CLH in series [2] worked out at 1 L/min; in series [4] it was 12 mL/min. In addition, the Ki in series [5] was determined as 0.9 nM.

Consider `Cc1cc2ccccc2n1CC(=O)N[C@H]1CC[C@H](CNS(=O)(=O)C(C)C)CC1`, for which the concentration worked out at 49 nM in series [1] and 242 nM in series [3]. Besides, the CLH in series [2] worked out at 1.1 L/min; in series [4], 49 mL/min. Also, the inhibition constant Ki in series [5] was 8.9 nM.

Take `CC(C)S(=O)(=O)NC[C@H]1CC[C@H](NC(=O)CN2CCOc3cc(Cl)ccc32)CC1`: the CLH in series [2] amounted to 2.9 L/min; in series [4], 35 mL/min. In series [3], this molecule yielded a concentration of 428 nM.

Regarding `CC(C)S(=O)(=O)NC[C@H]1CC[C@H](NC(=O)CN2CCc3cc(F)ccc32)CC1`, the concentration turned out to be 117 nM in series [1] and 2680 nM in series [3]. The CLH was 1.4 L/min in series [2] and 21 mL/min in series [4]. In series [5], this molecule displayed a Ki of 4 nM.

Turning to `CC(C)S(=O)(=O)NC[C@H]1CC[C@H](NC(=O)CN2C(=O)CCc3cc(Cl)ccc32)CC1`, the figures for the concentration in series [1] and in series [3] were 17 nM and 877 nM, respectively. The CLH in series [2] was 0.8 L/min; in series [4] it was 40 mL/min.
